# Laboratory results reported in PubChem BioAssay AID488828 (Molecular Libraries Program, Specialized Chemistry Center, …, 2010).
# Activity calls are given as the source filed them.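 The calls were made as follows: active = IC50 at or below 10 µM; inactive = the rest.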
# Target: Transitional endoplasmic reticulum ATPase (Homo sapiens) (UniProt P55072)
# Assay: p97 ATPase inhibitors, SAR follow-up, biochemical, hit optimization round 2 (AID 488828)
# Conditions: purified p97 ATPase, Kinase-Glo ATP luminescence
# Procedure, shortened: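 System: human p97 ATPase / Medium: Tris buffer pH 7.4 with MgCl2 and EDTA / Also added: ATP substrate, 500 µM stock solution / Times: 10 min room-temperature enzyme–compound preincubation, 30 min 37 °C ATP reaction / Detection: Kinase-Glo Plus luminescence of residual ATP / Read-out basis: IC50, Langmuir fit of remaining activity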
# Chain of Transitional endoplasmic reticulum ATPase (Homo sapiens) (P55072 whole entry, looked up): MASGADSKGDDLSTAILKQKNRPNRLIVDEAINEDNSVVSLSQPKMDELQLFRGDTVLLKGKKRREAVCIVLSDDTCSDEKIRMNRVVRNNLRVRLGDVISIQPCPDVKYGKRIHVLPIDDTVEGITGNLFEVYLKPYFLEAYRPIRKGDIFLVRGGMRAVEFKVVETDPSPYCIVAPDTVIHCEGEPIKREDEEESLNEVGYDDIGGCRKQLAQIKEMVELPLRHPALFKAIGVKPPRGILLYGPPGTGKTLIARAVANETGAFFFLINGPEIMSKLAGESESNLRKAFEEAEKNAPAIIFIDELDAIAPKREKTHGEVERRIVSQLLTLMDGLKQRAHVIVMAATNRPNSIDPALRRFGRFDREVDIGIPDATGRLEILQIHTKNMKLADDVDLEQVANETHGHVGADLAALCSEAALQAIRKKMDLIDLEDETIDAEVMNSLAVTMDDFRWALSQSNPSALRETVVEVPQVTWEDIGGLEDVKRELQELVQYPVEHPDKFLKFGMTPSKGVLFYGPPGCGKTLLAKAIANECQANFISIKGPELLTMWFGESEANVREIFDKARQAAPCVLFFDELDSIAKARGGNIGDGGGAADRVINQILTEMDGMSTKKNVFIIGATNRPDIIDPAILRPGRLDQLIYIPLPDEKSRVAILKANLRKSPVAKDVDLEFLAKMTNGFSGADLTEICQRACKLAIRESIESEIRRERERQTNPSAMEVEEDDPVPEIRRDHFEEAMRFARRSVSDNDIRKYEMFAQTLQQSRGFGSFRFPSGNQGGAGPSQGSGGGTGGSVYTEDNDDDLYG
row,IC50,Compound
1,0.9 µM,COc1ccc(Nc2nc(NCc3ccccc3)c3ccccc3n2)cc1F
2,inactive,Brc1ccc2c(NCc3ccccc3)nc(NCc3ccccc3)nc2c1
3,1.2 µM,Fc1cccc(CNc2nc(Nc3cccc(Cl)c3)nc3ccccc23)c1
4,> 30 µM (inactive),Cc1ccc(CNc2nc(Cl)nc3ccccc23)cc1
5,> 30 µM (inactive),Clc1ccc(CNc2nc(Cl)nc3ccccc23)cc1
6,1.1 µM,COc1ccc(Cl)cc1Nc1nc(NCc2ccccc2)c2ccccc2n1
7,1.1 µM,Fc1ccccc1-c1nc(NCc2ccccc2)c2ccccc2n1
8,2.2 µM,Clc1cccc2nc(NCc3ccccc3)nc(NCc3ccccc3)c12
9,0.8 µM,Cc1ccc(F)cc1Nc1nc(NCc2ccccc2)c2ccccc2n1
10,1.8 µM,Fc1ccccc1CNc1nc(Nc2cccc(Cl)c2)nc2ccccc12
11,1 µM,COc1cccc(CNc2nc(Nc3cccc(Cl)c3)nc3ccccc23)c1
12,> 30 µM (inactive),O=C(NCc1ccco1)c1cc(S(=O)(=O)N2CCOCC2)ccc1Cl
13,> 30 µM (inactive),COc1ccc(CNc2nc(Cl)nc3ccccc23)cc1
14,> 30 µM (inactive),CCOC(=O)NC(NC(=O)OCC)C(=O)c1ccc(F)cc1
15,0.9 µM,COc1c(Cl)cccc1Nc1nc(NCc2ccccc2)c2ccccc2n1
16,7.5 µM,COc1ccc2nc(NCc3ccccc3)nc(NCc3ccccc3)c2c1
17,> 30 µM (inactive),Clc1nc(NCc2ccccc2Br)c2ccccc2n1
18,2 µM,c1ccc(CNc2nc(N3CCc4ccccc43)nc3ccccc23)cc1
19,> 30 µM (inactive),Clc1nc(NCc2ccc(Br)cc2)c2ccccc2n1
20,1.4 µM,CCN(CC)c1ccc2cc(-c3nc4ccccc4[nH]3)c(=O)oc2c1
21,> 30 µM (inactive),CC1(C)N(O)CC(c2cccs2)=[N+]1[O-]
22,5.2 µM,O=[N+]([O-])c1cccc(Nc2nc(NCc3ccccc3)c3ccccc3n2)c1
23,2.6 µM,c1ccc(Nc2nc(Nc3ccccc3)c3ccccc3n2)cc1
24,0.7 µM,Cc1c(Cl)cccc1Nc1nc(NCc2ccccc2)c2ccccc2n1
25,3.7 µM,Clc1cccc(Nc2nc(NCc3cccc(Br)c3)c3ccccc3n2)c1
26,4 µM,Clc1cccc(Nc2nc(NCc3ccccc3Br)c3ccccc3n2)c1
27,5.2 µM,Ic1cccc(Nc2nc(NCc3ccccc3)c3ccccc3n2)c1

row,IC50,Compound
1,1.5 µM,Fc1ccc(CNc2nc(Nc3cccc(Cl)c3)nc3ccccc23)cc1
2,0.8 µM,Cc1ccc(Cl)cc1Nc1nc(NCc2ccccc2)c2ccccc2n1
3,4.4 µM,COc1cc2nc(NCc3ccccc3)nc(NCc3ccccc3)c2cc1OC
4,inactive,N#Cc1ccc2c(NCc3ccccc3)nc(NCc3ccccc3)nc2c1
5,5 µM,Clc1cccc(CNc2nc(Nc3cccc(Cl)c3)nc3ccccc23)c1
6,> 30 µM (inactive),Cc1cccc(CNc2nc(Cl)nc3ccccc23)c1
7,2.3 µM,Cc1cccc(CNc2nc(Nc3cccc(Cl)c3)nc3ccccc23)c1
8,> 30 µM (inactive),Clc1nc(NCc2cccc(Br)c2)c2ccccc2n1
9,> 30 µM (inactive),Cc1ccccc1CNc1nc(Cl)nc2ccccc12
10,> 30 µM (inactive),COc1cccc(CNc2nc(Cl)nc3ccccc23)c1
11,> 30 µM (inactive),Clc1nc(NCc2ccccc2Cl)c2ccccc2n1
12,> 30 µM (inactive),O=S(=O)(NC1CCCCC1)c1ccc(Br)cc1
13,4.4 µM,c1ccc(CNc2nc(N3CCCc4ccccc43)nc3ccccc23)cc1
14,> 30 µM (inactive),COc1ccc(C)cc1NC(=O)c1[nH]c(C)c(C(C)=O)c1C
15,1.2 µM,Fc1cccc2nc(NCc3ccccc3)nc(NCc3ccccc3)c12
16,5.7 µM,COc1ccc2c(NCc3ccccc3)nc(NCc3ccccc3)nc2c1
17,0.9 µM,Cc1c(F)cccc1Nc1nc(NCc2ccccc2)c2ccccc2n1
18,0.6 µM,COc1cccc2c(NCc3ccccc3)nc(NCc3ccccc3)nc12
19,> 30 µM (inactive),Cc1ccc(C2=[N+]([O-])C3(CCCCC/C3=N\O)N(O)C2(C)C)o1 (stereo unspecified)
20,0.6 µM,c1ccc(CNc2nc(N3CCOc4ccccc43)nc3ccccc23)cc1
21,2.3 µM,COc1ccc(CNc2nc(Nc3cccc(Cl)c3)nc3ccccc23)cc1
22,0.9 µM,Cc1ccc(Nc2nc(NCc3ccccc3)c3ccccc3n2)cc1F
23,> 30 µM (inactive),CN1CCN(S(=O)(=O)c2ccc(NC(=O)c3cccc(S(=O)(=O)N4CCCC4)c3)cc2)CC1
24,3 µM,CC(C)Sc1oc(-c2ccco2)nc1S(=O)(=O)c1ccc(F)cc1
25,> 30 µM (inactive),CC(C)(C)NC(=O)Nc1ccc2nccnc2c1
26,> 30 µM (inactive),Fc1cccc(CNc2nc(Cl)nc3ccccc23)c1
27,inactive,COc1ccc(Nc2nc(Nc3ccc(OC)cc3)c3ccccc3n2)cc1

row,IC50,Compound
1,3.1 µM,Fc1cccc2c(NCc3ccccc3)nc(NCc3ccccc3)nc12
2,> 30 µM (inactive),Clc1cccc(CNc2nc(Cl)nc3ccccc23)c1
3,> 30 µM (inactive),Fc1ccc(CNc2nc(Cl)nc3ccccc23)cc1
4,5.5 µM,Clc1ccc2c(NCc3ccccc3)nc(NCc3ccccc3)nc2c1
5,1.4 µM,Cc1ccc(CNc2nc(Nc3cccc(Cl)c3)nc3ccccc23)cc1
6,2.6 µM,Fc1ccc2c(NCc3ccccc3)nc(NCc3ccccc3)nc2c1
7,> 30 µM (inactive),CC(=O)Nc1ccc(NC(=O)c2ccccc2F)cc1
8,1.7 µM,COc1c(F)cccc1Nc1nc(NCc2ccccc2)c2ccccc2n1
9,> 30 µM (inactive),Fc1ccccc1CNc1nc(Cl)nc2ccccc12
10,7.4 µM,Clc1cccc(Nc2nc(NCc3ccc(Br)cc3)c3ccccc3n2)c1
11,> 30 µM (inactive),COc1ccccc1CNc1nc(Cl)nc2ccccc12
12,0.7 µM,Cc1cc(F)cc(Nc2nc(NCc3ccccc3)c3ccccc3n2)c1
13,9.1 µM,FC(F)(F)c1ccc2c(NCc3ccccc3)nc(NCc3ccccc3)nc2c1
14,> 30 µM (inactive),O=C1C(C=NCC2CCCO2)=C(O)c2ccccc21 (stereo unspecified)
15,4.7 µM,Clc1cccc(Nc2nc(NCc3ccccc3Cl)c3ccccc3n2)c1
16,0.4 µM,c1ccc(CNc2nc(N3CCNc4ccccc43)nc3ccccc23)cc1
17,2.8 µM,Clc1ccc(CNc2nc(Nc3cccc(Cl)c3)nc3ccccc23)cc1
18,> 30 µM (inactive),O=C(C1CCCN(S(=O)(=O)c2cnc[nH]2)C1)N(CCc1ccccc1)Cc1ccccc1 (stereo unspecified)
19,> 30 µM (inactive),CC(C)n1c2ccccc2c2nnc(SCC(=O)OCN3C(=O)c4ccccc4C3=O)nc21
20,4.2 µM,Cc1ccccc1CNc1nc(Nc2cccc(Cl)c2)nc2ccccc12
21,4.7 µM,Fc1ccc2nc(NCc3ccccc3)nc(NCc3ccccc3)c2c1
22,3.3 µM,Brc1cccc2c(NCc3ccccc3)nc(NCc3ccccc3)nc12
23,2.2 µM,Cc1ccc2c(NCc3ccccc3)nc(NCc3ccccc3)nc2c1
24,1.6 µM,COc1ccccc1CNc1nc(Nc2cccc(Cl)c2)nc2ccccc12
25,1.6 µM,Clc1ccc2nc(NCc3ccccc3)nc(NCc3ccccc3)c2c1
26,6.7 µM,COc1ccc(F)cc1Nc1nc(NCc2ccccc2)c2ccccc2n1

# Same assay, conditions: purified p97 ATPase, Kinase-Glo ATP luminescence; at 30 µM (top of the series)
row,inhibition,Compound
1,inactive,Clc1ccc(Nc2nc(Nc3cccc(Cl)c3)nc3ccccc23)cc1
